A selection: hits, their analogues and other compounds. The true share with any hit is near 6.8%.
HSF-1 act = HSF-1 activators, primary screen, NIH3T3-HGL cells, MG132 stress, luminescence, single point | hit rate 1.7% among 300,000 | AID 504408, 2011 | NIH3T3-HGL HSF-1 luciferase reporter, 8 h; 100% = twice DMSO control signal | activation, % at 9 µM;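 active = mean replicate activation of at least 50% with a set share of replicates each reaching 50%; inconclusive = only one of those two conditions met; inactive = mean below 50% and too few replicates reaching it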;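 note: 0% = median of the neutral control wells and 100% = twice that signal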
PHOSPHO1 block = PubChem AID 1565. Phosphoethanolamine/phosphocholine phosphatase (Homo sapiens), Q8TCT1. hit rate 1.1% among 290,000. inhibition, % at 13.3 µM. recombinant PHOSPHO1, absorbance phosphatase assay; in the data active = inhibition above about 60%
Target sequence (Q8TCT1 whole entry, looked up): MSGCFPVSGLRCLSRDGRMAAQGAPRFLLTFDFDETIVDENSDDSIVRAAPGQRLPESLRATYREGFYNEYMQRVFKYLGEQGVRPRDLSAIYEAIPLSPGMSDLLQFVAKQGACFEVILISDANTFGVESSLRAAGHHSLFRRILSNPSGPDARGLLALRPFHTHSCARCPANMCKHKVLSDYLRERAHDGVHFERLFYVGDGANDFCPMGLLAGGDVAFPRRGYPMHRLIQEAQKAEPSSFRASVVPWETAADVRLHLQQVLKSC
ALR H2O2 inh = inhibitors of human ALR sulfhydryl oxidase, primary screen, biochemical, H2O2 detection, HRP-luminol luminescence, single point | FAD-linked sulfhydryl oxidase ALR (Homo sapiens), P55789 | purified ALR, DTT oxidation | inhibition, % (no concentration beside the values) | hit rate 3.8% among 290,000;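 active = mean replicate inhibition above about 79%, with every replicate also reaching it, limit read from the data; inconclusive = only one of the two criteria met; inactive = mean below limit and not every replicate reaching it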
HSF1 inh = HSF1 inhibitors in luciferase reporter cells, primary screen, cell-based, NIH3T3, luminescence. activity change, negative = inhibition, % at 7.5 µM (by protocol). NIH3T3-HGL HSE-luciferase, MG132-induced, luminescence 8 h; stronger effect = lower value. hit rate 0.77% among 300,000;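 active = more than half of replicate wells show activity change below -50%, luminescence cut by over half; inconclusive = some wells, but at most half, below -50%; inactive = no replicate well below -50%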;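 note: luciferase reports HSF-1 transcriptional activity via heat shock element; 0% = median of DMSO wells and -100% = zero luminescence signal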
HCV core dimer = inhibitors of HCV core protein dimerization, primary screen, biochemical, TR-FRET, high-throughput; TR-FRET GST/Flag-core106 dimerization, 1536-well; hit rate 0.33% among 300,000; inhibition, % at 5 µM;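 active = inhibition above the mean of all tested compounds plus 3 SD, set per screening campaign, cut at about 45% in these data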
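Assay system: tagged HCV core106 pair (GST and Flag); medium: KF-containing HEPES buffer, pH 7.45, DTT, CHAPS, BSA; also added: Eu donor and XL665 acceptor anti-tag antibodies; dosing: 5 µM single dose; timing: compound-protein-antibody incubation 4 h at 22.5 °C; signal: TR-FRET 671 and 617 nm emission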
AI-2 QS modul = Vibrio harveyi AI-2 quorum sensing modulators, primary screen, JMH597 strain, luminescence/OD600 ratio | activity change, % at 7.5 µM | Vibrio harveyi JMH597 AI-2 luminescence/OD600 ratio, 9 h; stronger effect = lower value; strain lacks LuxN and CqsS sensors; 0 = neutral-control median | hit rate 0.4% among 300,000 | AID 2094, 2009; in the data active = activity change below about -75%, passing the limit was not always enough; inconclusive = no clear call, values can overlap the other calls;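 note: luminescence divided by OD600 gain over 9 h not by final OD600 alone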
* = called active by the depositor; ? = inconclusive; / = no result given.

SMILES	HSF-1 act	PHOSPHO1 block	ALR H2O2 inh	HSF1 inh	HCV core dimer	AI-2 QS modul
C#C[C@]1(O)[C@H](O)CC2C3CC[C@H]4C[C@@H](O)CC[C@]4(C)C3CC[C@@]21C (stereo partly drawn)	/	/	1	/	/	/
COc1cc(/C=C2/C(=O)NC(=O)N(c3ccccc3)C2=O)ccc1O	-5	9	14	2	-6	18
COC(=O)C1=C(c2cccc(Cl)c2)C[C@@H]2CC[C@H]1N2C(=O)N1CCCC1	/	/	-7	/	/	/
N[C@@H](Cc1c[nH]c2ccccc12)c1nnc(SCc2ccc(F)cc2)o1	22	62*	/	1	/	40
CCOC(=O)c1c(-n2c(C)cc(/C=C3/C(=O)NC(=O)N(CC)C3=O)c2C)sc2c1CCCC2	-10	/	6	-11	-1	15
NCCc1ccccc1	-6	/	-9	0	0	20
Cc1cccn2c(=O)c3c(nc12)N1CCC(Cc2ccccc2)CC1C1(C3)C(=O)N(C)C(=O)N(C)C1=O (stereo not drawn)	56*	-44	-10	10	17	6
CN1C(=O)C(=Cc2c(OCc3cnc(Cl)s3)ccc3ccccc23)C(=O)N(C)C1=O	61*	-8	15	54	12	41
CCN1C(=O)NC(=O)/C(=C/c2cc(C)n(-c3sc(C)c(C)c3C#N)c2C)C1=O	-68	10	14	-56*	6	21
CN1CCN(Cc2cc3c(cc2[N+](=O)[O-])OCO3)CC1	-15	/	/	-4	9	14
CC(=O)c1cccc(OCC(=O)N2CCN(CC(=O)Nc3cccc(F)c3)CC2)c1	/	/	-3	/	/	/
CC1CC(OP(O)(=S)c2ccc(N(C)C)cc2NC(=O)c2cccs2)CC(C)(C)C1 (stereo not drawn)	22	-16	99*	4	8	8
COC(=O)C1=C(c2cccc(Cl)c2)C[C@@H]2CC[C@H]1N2C(=O)NCC1CC1	/	/	-7	/	/	/
Oc1c(Cl)c(Cl)c(Cl)c(Cl)c1Cl	-4	/	3	-4	-2	?
C[C@@H]1C[C@H]2OC(=O)C3(CO3)[C@H]2[C@H](O)[C@]2(C)C(=O)C3OC3[C@@H]12 (stereo partly drawn)	28	35	54	8	-5	11
CN1C(=O)C(=Cc2ccccc2OCc2ccccc2Cl)C(=O)N(C)C1=O	-8	2	34	-1	1	0
CCC(C)N1C(=O)NC(=O)C2(Cc3c(ccc4ccccc34)N(C)C2)C1=O (stereo not drawn)	42	30	93*	23	3	17
Cc1ccc(NC(=O)CSc2nnc([C@@H](N)Cc3c[nH]c4ccccc34)o2)c(C)c1	10	38	98*	-2	-1	5
CCOC(=O)c1ccc(N=C(C)c2c(O)[nH]c(=O)[nH]c2=O)cc1	-62	24	0	-63*	0	25
COC(=O)C1C(O)C(C)C(O)C(C)/C=C\C=C(/C)C(=O)Nc2c(C)c(OC(C)=O)c3c(c2O)C(=O)C(C)=C2OCOC(=C23)/C(C)=C/C(C)(O)C(O)C(C)C1O (stereo not drawn)	13	30	-32	-2	-11	-150*
C[C@]12CCC3C(CC[C@H]4C[C@H](O)CC[C@]34C)C1[C@@H](O)[C@@H](O)[C@@H]2O (stereo partly drawn)	/	/	-2	/	/	/
O=C(O)c1cccc2c1NC(C(=O)O)C1CC(Sc3ccccc3[N+](=O)[O-])C(Cl)C21 (stereo not drawn)	/	62*	18	/	-6	/
C[C@]12CCC3C(CC[C@H]4C[C@@H](O)[C@H](O)C[C@]34C)C1CC[C@@H]2O (stereo partly drawn)	/	/	-2	/	/	/

High-throughput results deposited in PubChem BioAssay by several laboratories.
